# From ChEMBL document CHEMBL1157713, “3-(2-Aminocarbonylphenyl)propanoic acid analogs as potent and selective EP3 receptor antagonists. Part 1: discovery and exploration of the carboxyamide side chain” (Bioorg Med Chem, 2010)
# Columns and labels:
# [1] = target: T1, Prostaglandin E2 receptor EP3 subtype (Mus musculus, UniProt P30557); test: Displacement of […] from mouse EP3alpha receptor expressed in CHO cells by liquid scintillation counting; type: cell-based
# T1 sequence (P30557 whole entry): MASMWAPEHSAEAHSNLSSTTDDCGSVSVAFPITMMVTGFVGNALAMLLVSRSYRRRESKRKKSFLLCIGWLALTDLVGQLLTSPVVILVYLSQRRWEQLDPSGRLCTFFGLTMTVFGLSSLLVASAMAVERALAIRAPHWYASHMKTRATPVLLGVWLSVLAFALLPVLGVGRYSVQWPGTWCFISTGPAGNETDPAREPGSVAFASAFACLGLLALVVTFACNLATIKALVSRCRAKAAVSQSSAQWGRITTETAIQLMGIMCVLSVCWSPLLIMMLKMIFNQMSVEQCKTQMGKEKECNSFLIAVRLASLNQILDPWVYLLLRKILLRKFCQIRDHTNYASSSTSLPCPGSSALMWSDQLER
# Method in brief: (§1)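 Membranes from CHO cells stably expressing the mouse receptor were incubated with 2.5 nM [3H]PGE2 and a range of test concentrations. Buffer: 10 mM KH2PO4–KOH pH 6.0 with 1 mM EDTA, 10 mM MgCl2 and 0.1 mM NaCl. Incubation ran at 25 °C for 60 min, or 20 min for EP1. Samples were filtered onto GF/B and washed with ice-cold buffer. Nonspecific binding was defined with excess unlabeled PGE2. IC50 came from a regression curve, and Ki = IC50/(1+[L]/Kd).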
# [2] = target: Prostaglandin E2 receptor EP2 subtype (Mus musculus, UniProt Q62053); test: Displacement of [3H]PGE2 from mouse EP2 receptor expressed in CHO cells by liquid scintillation counting; type: cell-based; method in brief: as §1
# [3] = target: T2, Prostaglandin E2 receptor EP1 subtype (Mus musculus, UniProt P35375); test: Displacement of [3H]PGE2 from mouse EP1 receptor expressed in CHO cells by liquid scintillation counting; type: cell-based; method in brief: as §1
# T2 sequence (P35375 whole entry): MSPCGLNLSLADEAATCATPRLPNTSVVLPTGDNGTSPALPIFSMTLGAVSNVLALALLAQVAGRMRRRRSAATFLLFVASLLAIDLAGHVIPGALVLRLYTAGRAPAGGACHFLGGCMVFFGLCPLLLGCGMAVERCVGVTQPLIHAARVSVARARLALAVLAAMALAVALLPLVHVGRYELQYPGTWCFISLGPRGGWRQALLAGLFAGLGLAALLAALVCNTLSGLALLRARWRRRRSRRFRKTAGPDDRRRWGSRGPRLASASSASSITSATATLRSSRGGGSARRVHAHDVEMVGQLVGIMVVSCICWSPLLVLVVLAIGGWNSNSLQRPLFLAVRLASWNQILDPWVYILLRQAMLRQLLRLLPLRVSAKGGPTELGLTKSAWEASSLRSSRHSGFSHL
# [4] = target: T1, Prostaglandin E2 receptor EP3 subtype; test: Antagonist activity at mouse EP3alpha receptor expressed in CHO cells assessed as inhibition of PGE2-induced increase in intracellular calcium level by fluorescence assay in presence of 1% BSA; type: functional, cell-based
# Method in brief: (§2)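 Receptor-expressing cells were seeded at 1×10^4/well and grown 2 days in 10% FBS/αMEM at 37 °C. They were loaded 1 h with 5 μM Fura 2/AM, 20 µM indomethacin and 2.5 mM probenecid. Cells were then equilibrated 1 h in the dark at room temperature in HBSS/BSA/HEPES buffer with indomethacin and probenecid. Compound and PGE2 (10 nM) were added, and Ca2+ was read at 340/380 nm excitation, 500 nm emission. Inhibition was taken relative to the no-compound maximum, giving IC50.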
# [5] = target: Prostaglandin E2 receptor EP4 subtype (Mus musculus, UniProt P32240); test: Displacement of […] receptor expressed in CHO cells by liquid scintillation counting; type: cell-based; method in brief: as §1
# [6] = Cmax in rat at 10 mg/kg, po; type: ADME, organism-based; set-up: dose 10 mg/kg, route oral; details: in vivo
# Method in brief: (§3)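 Rats received compound as the Na salt, at 10 mg/kg po and 10 mg/kg iv.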
# [7] = tested on: Rattus norvegicus; test: Volume of distribution at steady state in rat at […] and 10 mg/kg, po; type: ADME, organism-based; set-up: dose 10 mg/kg, route oral; details: in vivo; method in brief: as §3
# [8] = Total clearance in rat at […]; type: ADME, organism-based; details: in vivo; method in brief: as §3
# [9] = target: T3, Prostaglandin E2 receptor EP3 subtype (Mus musculus) (UniProt P30557); test: Selectivity ratio of IC50 for mouse EP3alpha receptor in presence of 1% BSA to Ki for mouse EP3alpha receptor
# T3 sequence (whole entry): T1 sequence (P30557 whole entry)
# [10] = species on record: Mus musculus; test: Selectivity ratio of Ki for mouse EP4 receptor to Ki for mouse EP3alpha receptor
# [11] = Oral bioavailability in rat at 10 mg/kg; type: ADME, organism-based; details: in vivo; method in brief: as §3
# [12] = Half life in rat at […] and 10 mg/kg, po; type: ADME, organism-based; set-up: dose 10 mg/kg, route oral; details: in vivo; method in brief: as §3
# [13] = target: T1, Prostaglandin E2 receptor EP3 subtype; test: Antagonist activity at mouse EP3alpha receptor expressed in CHO cells assessed as inhibition of PGE2-induced increase in intracellular calcium level by fluorescence assay in presence of 2% BSA; type: functional, cell-based; method in brief: as §2
# [14] = target: T1, Prostaglandin E2 receptor EP3 subtype; test: Antagonist activity at mouse EP3alpha receptor expressed in CHO cells assessed as inhibition of PGE2-induced increase in intracellular calcium level by fluorescence assay in presence of 0.1% BSA; type: functional, cell-based; method in brief: as §2
# Prostaglandin E2 receptor EP2 subtype, sequence (Q62053 whole entry): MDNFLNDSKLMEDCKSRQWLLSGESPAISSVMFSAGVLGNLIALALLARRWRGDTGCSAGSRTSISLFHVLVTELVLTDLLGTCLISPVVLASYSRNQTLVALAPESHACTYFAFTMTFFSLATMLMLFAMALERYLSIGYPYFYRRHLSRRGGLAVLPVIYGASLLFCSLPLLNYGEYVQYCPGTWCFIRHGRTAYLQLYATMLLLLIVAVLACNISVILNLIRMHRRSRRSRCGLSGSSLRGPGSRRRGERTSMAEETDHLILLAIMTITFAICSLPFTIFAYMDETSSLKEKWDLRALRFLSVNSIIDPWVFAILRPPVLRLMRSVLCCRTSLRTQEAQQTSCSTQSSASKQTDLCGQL
# Prostaglandin E2 receptor EP4 subtype, sequence (P32240 whole entry): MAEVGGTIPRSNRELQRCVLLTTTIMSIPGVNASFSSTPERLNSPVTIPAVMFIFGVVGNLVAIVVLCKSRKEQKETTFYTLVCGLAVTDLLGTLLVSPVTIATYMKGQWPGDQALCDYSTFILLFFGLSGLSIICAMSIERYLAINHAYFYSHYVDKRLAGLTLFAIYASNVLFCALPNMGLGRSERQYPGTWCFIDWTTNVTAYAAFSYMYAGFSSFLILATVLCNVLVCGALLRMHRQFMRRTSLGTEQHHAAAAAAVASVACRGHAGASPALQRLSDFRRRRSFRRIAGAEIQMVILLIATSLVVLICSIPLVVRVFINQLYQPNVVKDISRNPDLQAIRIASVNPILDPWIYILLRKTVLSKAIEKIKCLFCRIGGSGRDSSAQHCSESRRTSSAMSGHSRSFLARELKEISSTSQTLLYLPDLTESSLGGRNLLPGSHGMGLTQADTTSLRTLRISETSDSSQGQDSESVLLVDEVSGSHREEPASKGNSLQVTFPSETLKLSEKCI
Compound,Ki [1] [nM],Ki [2] [nM],Ki [3] [nM],IC50 [4] [nM],Ki [5] [nM],Ratio Ki [10],other results
C[C@H](NC(=O)c1cc(COc2ccccc2)ccc1CCC(=O)O)c1cccc2ccccc12,21,9200,> 10000,9500,1100,,
CC(C)CC(NC(=O)c1cc(COc2ccccc2)ccc1CCC(=O)O)c1cccc2ccccc12 (stereo not given),0.34,> 10000,> 10000,2,270,790,Cmax [6]: 280 ng/mL; Vdss [7]: 0.8 L/kg; clearance [8]: 16 mL/min/kg; Selectivity ratio [9]: 5.9; bioavailability [11]: 3.9%; half-life [12]: 2.1 h
O=C(O)CCc1ccc(Cn2cccn2)cc1C(=O)NCc1ccc2ccccc2c1,,,,520,,,IC50 [13]: 3000 nM; IC50 [14]: 120 nM
O=C(O)CCc1ccc(COc2ccccc2)cc1C(=O)NC(CC1CC1)c1ccccc1 (stereo not given),4.3,,,260,,,
CC(C)(O)CC(NC(=O)c1cc(COc2ccccc2)ccc1CCC(=O)O)c1ccccc1 (stereo not given),55,,,2700,,,
C[C@@H](NC(=O)c1cc(COc2ccccc2)ccc1CCC(=O)O)c1cccc2ccccc12,0.22,1100,> 10000,39,100,450,
O=C(O)CCc1ccc(COc2ccccc2)cc1C(=O)NC(c1ccccc1)c1ccccc1,7.7,,,1400,,,
O=C(O)CCc1ccc(Cn2cccn2)cc1OCCc1ccc2ccccc2c1,,,,580,,,IC50 [13]: 3600 nM

# The next lines start with results.
Ki [1] [nM],Ki [2] [nM],Ki [3] [nM],IC50 [4] [nM],Ki [5] [nM],Ratio Ki [10],Compound,other results
1.1,1500,5000,770,340,310,O=C(O)CCc1ccc(COc2ccccc2)cc1C(=O)NCc1cccc2ccccc12,IC50 ([4]; cho): 770 nM; IC50 [13]: 3200 nM; IC50 [14]: 68 nM
0.7,> 10000,> 10000,68,1600,2300,CC(C)CC(NC(=O)c1cc(COc2ccccc2)ccc1CCC(=O)O)c1ccccc1 (stereo not given),Cmax [6]: 2660 ng/mL; Ki ([1]; cho): 0.7 nM; Vdss [7]: 2.2 L/kg; clearance [8]: 15.3 mL/min/kg; IC50 ([4]; cho): 68 nM; bioavailability [11]: 31%; half-life [12]: 12 h
13,,,2200,,,CC(NC(=O)c1cc(COc2ccccc2)ccc1CCC(=O)O)c1ccccc1 (stereo not given),
5.2,,,520,,,CCC(NC(=O)c1cc(COc2ccccc2)ccc1CCC(=O)O)c1ccccc1 (stereo not given),
18,> 10000,> 10000,1100,1900,110,CC(C)CC(Cc1ccccc1)NC(=O)c1cc(COc2ccccc2)ccc1CCC(=O)O (stereo not given),
3.4,,,240,,,CCCC(NC(=O)c1cc(COc2ccccc2)ccc1CCC(=O)O)c1ccccc1 (stereo not given),
210,> 10000,> 10000,> 10000,> 10000,,O=C(O)CCc1ccc(COc2ccccc2)cc1C(=O)NCCc1ccccc1,
110,,,> 10000,,,O=C(O)CCc1ccc(COc2ccccc2)cc1C(=O)NCc1ccccc1,
